Results on 14 molecules are retold here after PubChem BioAssay.

Assay [1] is described as follows: Her2 expression decrease, cell viability multiplex – SKBR3 breast tumor cells, AlphaScreen, ATP viability, primary screen (AID 461;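 active means Her2 level under about 52% in both replicate screens, with viability over 70% of control, limit read from the data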;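 on Her2 level: lower value means less Her2 protein in the cells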;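 on viability: percent of carrier control wells set as 100% viability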). To be noted: SKBR3 Her2 protein level, 18-24 h, measured here: SKBR3 viability, ATP luminescence, at 10 µM. For orientation: In Alpha technology, singlet oxygen from a donor bead excites a nearby acceptor bead.
For assay [2], the target named is Receptor tyrosine-protein kinase erbB-2 (Homo sapiens) (UniProt P04626). Described as above. To be noted: 18-24 h, at 10 µM, stronger effect = lower value.
Sequence of Receptor tyrosine-protein kinase erbB-2 (Homo sapiens) (P04626 whole entry, looked up): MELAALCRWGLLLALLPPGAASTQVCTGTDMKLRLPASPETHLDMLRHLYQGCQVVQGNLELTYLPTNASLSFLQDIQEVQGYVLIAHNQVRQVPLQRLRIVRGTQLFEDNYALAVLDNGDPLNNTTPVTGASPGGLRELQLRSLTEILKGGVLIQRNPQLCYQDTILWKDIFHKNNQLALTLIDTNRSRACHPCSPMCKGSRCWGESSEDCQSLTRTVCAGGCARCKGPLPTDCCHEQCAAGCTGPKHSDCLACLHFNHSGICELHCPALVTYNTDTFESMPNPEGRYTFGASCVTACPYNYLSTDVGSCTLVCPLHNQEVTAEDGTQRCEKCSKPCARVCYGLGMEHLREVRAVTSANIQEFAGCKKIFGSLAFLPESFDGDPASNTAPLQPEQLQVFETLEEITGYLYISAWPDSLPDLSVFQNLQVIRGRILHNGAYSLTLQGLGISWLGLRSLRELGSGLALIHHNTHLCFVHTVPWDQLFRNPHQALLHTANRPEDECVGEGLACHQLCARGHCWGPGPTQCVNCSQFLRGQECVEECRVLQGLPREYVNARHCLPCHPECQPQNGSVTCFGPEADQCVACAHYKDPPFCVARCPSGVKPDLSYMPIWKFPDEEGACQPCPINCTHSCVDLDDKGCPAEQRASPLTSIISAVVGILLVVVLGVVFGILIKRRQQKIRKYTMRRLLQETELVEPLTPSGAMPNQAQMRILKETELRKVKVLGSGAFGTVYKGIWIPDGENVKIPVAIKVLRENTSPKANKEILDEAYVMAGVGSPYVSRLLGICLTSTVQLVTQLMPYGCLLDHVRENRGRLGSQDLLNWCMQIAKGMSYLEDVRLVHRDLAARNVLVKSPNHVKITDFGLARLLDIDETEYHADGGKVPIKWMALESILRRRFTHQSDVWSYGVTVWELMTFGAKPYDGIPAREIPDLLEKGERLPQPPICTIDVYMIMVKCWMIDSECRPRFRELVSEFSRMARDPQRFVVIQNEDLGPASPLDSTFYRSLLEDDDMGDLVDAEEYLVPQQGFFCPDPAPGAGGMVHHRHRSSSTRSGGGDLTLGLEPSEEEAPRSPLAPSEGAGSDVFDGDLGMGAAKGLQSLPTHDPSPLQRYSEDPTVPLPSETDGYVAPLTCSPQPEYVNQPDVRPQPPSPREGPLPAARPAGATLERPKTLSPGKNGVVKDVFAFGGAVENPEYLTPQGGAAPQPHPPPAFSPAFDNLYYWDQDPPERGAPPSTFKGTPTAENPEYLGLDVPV
Assay [3] in a line: reduced viability of SK-BR-3 breast cancer cells – cell-based, 24 h, human, pilot screen (AID 572;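 active means viability at or below 10% of carrier control in both of two separate runs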;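 further: compound exposure lasted between 18 and 24 h rather than exactly 24 h; 100% = carrier-treated control wells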). To be noted: SK-BR-3 viability, CellTiter-Glo luminescence, at 10 µM, stronger effect = lower value. In general terms: Cellular ATP, detected with luciferase, serves as a proxy for viable cell number.
A short description of assay [4]: HUVEC growth inhibition – cell-based, human, primary screen (AID 575).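 Further: 100% = median of untreated cell wells with 0.1% DMSO on each plate.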 To be noted: HUVEC proliferation, CellTiter-Glo luminescence, 72 h; at 10 µM; stronger effect = lower value. The gist of the method:
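System: primary human umbilical vein endothelial cells; Quantity: 1250 endothelial cells in each well; Buffer or medium: supplemented EBM, 2% fetal bovine serum; Doses: one dose, 10 µM final, 0.1% DMSO; Incubation: 72 h compound incubation; Technique: ATP-based CellTiter-Glo luminescent read; Evaluation: percent of median DMSO-control luminescence; Controls: vehicle and MePR control wells.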

A short description of assay [5]: H69AR cell proliferation blockers – human, duplicate replicates, primary screen (AID 580;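 active means viability at or under a set limit in both replicates, limit being median viability minus 3 SD, cut at about 48% in these data, passing the limit was not always enough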;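 further: 100% = mean luminescence of untreated wells and 0% = no signal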). To be noted: H69AR lung tumor cells viability, ATP luminescence, 72 h; at 10 µM; stronger effect = lower value.
Assay [6] can be described thus: MRP1 drug-resistance reversers in H69AR cells – cell-based, doxorubicin co-treatment, pilot screen (AID 601;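 active means viability loss from added drug above about 55%, and viability with drug at most 40%, in both replicates, limit read from the data, passing the limit was not always enough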). To be noted: CellTiter-Glo, 72 h, at 10 µM; for differential viability (reversal): stronger effect = higher value.
A short description of assay [7]: yeast transport mutant growth inhibition pilot in 384-well plates, post-Golgi transport modulator project (AID 636; in the data active means inhibition above about 31%). To be noted: absorbance 615 nm, about 18 h, stronger effect = higher value.
Assay [8] can be described thus: growth suppression of yeast trafficking mutant, preliminary HTS, modulators of trafficking downstream of Golgi apparatus project, 1536-format plate, OD 615 nm (AID 637; in the data active means inhibition above about 30%). To be noted: yeast transport mutant growth, absorbance 615 nm, 18 h; stronger effect = higher value.
The mark [9] stands for this setting: H69AR cells + 2 uM doxorubicin, measured here: viability with 2 uM doxorubicin, stronger effect = lower value.
Setting [10] is: H69AR cells, compound alone cytotoxicity.

Molecules are shown by their SMILES. Calls of active or inactive are those of the source.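 How the source made its calls, unless noted: active means viability at or below 30% in both replicate assays; inconclusive means viability at or below 30% in just one of the two assays; inactive means the rest.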

Usually viability stands for a read-out of living cells in per cent, often relative to untreated cells. As a reminder, the inhibition is the change of the read-out against control, counted positive when it falls. In the case of `O=C(C1CCCO1)N1CCc2ccccc21` (stereo not given), the viability in assay [1] is 85%; in assay [3], 85% (inactive); in assay [4], 94% (inactive); in assay [5] it was 92.4% (inactive); in assay [6] (setting [9]), 97.8%; in assay [6] (setting [10]) it was 92.4%. The Her2 level in assay [2] was 92.5% (inactive). Also, in assay [6] (H69AR cells + 2 uM doxorubicin), the differential viability (reversal) is -5.42% (inactive). Also, the inhibition in assay [7] was -4.8% (inactive); in assay [8] it was -0.32% (inactive).
Turning to `COc1cc(C(N)=O)ccc1OCc1ccccc1`, the viability is 86% in assay [1]; 86% (inactive) in assay [3]; 91.6% (inactive) in assay [4]; 98.7% (inactive) in assay [5]; 90.8% in assay [6] (setting [9]); 98.7% in assay [6] (setting [10]). Also, in assay [2], the Her2 level is 83.5% (inactive). In addition, the differential viability (reversal) in assay [6] (H69AR cells + 2 uM doxorubicin) was 8% (inactive). For the same molecule, the inhibition is -1.45% (inactive) in assay [7] and -7.14% (inactive) in assay [8].
`COCCn1c(=O)[nH]c2cc(C(=O)N3CCN(Cc4ccc5c(c4)OCO5)CC3)ccc2c1=O`: the viability was 93.5% in assay [1]; 93.5% (inactive) in assay [3]; 117% (inactive) in assay [4]; 93.1% (inactive) in assay [5]; 94.9% in assay [6] (setting [9]); 93.1% in assay [6] (setting [10]). Also, the Her2 level in assay [2] was 106% (inactive). Besides, the differential viability (reversal) in assay [6] (H69AR cells + 2 uM doxorubicin) is -1.86% (inactive). The inhibition was 1.47% (inactive) in assay [7] and 9.34% (inactive) in assay [8].
`CC1CCCN(c2ccc(C(=O)NCc3cccs3)cn2)C1` (stereo not given): the viability in assay [1] is 98.5%; in assay [3] it was 98.5% (inactive); in assay [4], 96.1% (inactive); in assay [5], 82.8% (inactive); in assay [6] (setting [9]), 77.9%; in assay [6] (setting [10]), 82.8%. For the same molecule, the Her2 level in assay [2] was 89.5% (inactive). Further, the differential viability (reversal) in assay [6] (H69AR cells + 2 uM doxorubicin) is 4.85% (inactive). Further, the inhibition in assay [7] is -0.91% (inactive); in assay [8], -2.86% (inactive).
Take `CCn1c(=O)cc(SCC(=O)Nc2ccc3c(c2)OCO3)c2ccccc21`: the viability was 97% in assay [1]; 97% (inactive) in assay [3]; 64.1% (inactive) in assay [4]; 87.9% (inactive) in assay [5]; 84.4% in assay [6] (setting [9]); 87.9% in assay [6] (setting [10]). Besides, the Her2 level in assay [2] is 88% (inactive). Also, in assay [6] (H69AR cells + 2 uM doxorubicin), the differential viability (reversal) is 3.51% (inactive). The results for the inhibition in assay [7] and in assay [8] were -2.5% (inactive) and -10.5% (inactive), respectively.
For `COC(=O)c1cc(OC)c(OC)cc1NC(=O)CC1CCCCC1`, the viability in assay [1] is 104%; in assay [3] it was 104% (inactive); in assay [4], 99.3% (inactive); in assay [5] it was 103% (inactive); in assay [6] (setting [9]) it was 93.6%; in assay [6] (setting [10]), 103%. In assay [2], the Her2 level was 96.5% (inactive). Further, the differential viability (reversal) in assay [6] (H69AR cells + 2 uM doxorubicin) is 9.91% (inactive). Moreover, the inhibition is 0.79% (inactive) in assay [7] and -2.9% (inactive) in assay [8].
Turning to `CCOC(=O)CC(NS(=O)(=O)c1ccc(NC(C)=O)cc1)c1ccc(OCC)cc1` (stereo not given), the viability was 115% in assay [1]; 115% (inactive) in assay [3]; 110% (inactive) in assay [4]; 90.9% (inactive) in assay [5]; 93.9% in assay [6] (setting [9]); 90.9% in assay [6] (setting [10]). The Her2 level in assay [2] is 100% (inactive). In assay [6] (H69AR cells + 2 uM doxorubicin), the differential viability (reversal) was -2.94% (inactive). Further, the inhibition in assay [7] was -7.63% (inactive); in assay [8] it was -4.91% (inactive).
For the molecule `C(#Cc1ccccc1)Cn1nnc2ccccc21`, the viability is 80.5% in assay [1]; 80.5% (inactive) in assay [3]; 99% (inactive) in assay [4]; 83.1% (inactive) in assay [5]; 75.6% in assay [6] (setting [9]); 83.1% in assay [6] (setting [10]). Besides, the Her2 level in assay [2] is 86.5% (inactive). Besides, the differential viability (reversal) in assay [6] (H69AR cells + 2 uM doxorubicin) was 7.46% (inactive). The values for the inhibition in assay [7] and in assay [8] were 0.9% (inactive) and 4.33% (inactive), respectively.
Turning to `Cc1cccc(N(C)C(=O)c2cc3cc4ccc(C)cc4nc3o2)c1`, the viability in assay [1] is 89%; in assay [3], 89% (inactive); in assay [4], 57.1% (inactive); in assay [5], 12% (active); in assay [6] (setting [9]), 48.8%; in assay [6] (setting [10]), 12%. Further, the Her2 level in assay [2] is 73.5% (inactive). The differential viability (reversal) in assay [6] (H69AR cells + 2 uM doxorubicin) is -36.7% (inactive). Further, the figures for the inhibition in assay [7] and in assay [8] were -4% (inactive) and -4.26% (inactive), respectively.
Turning to `Cn1c(C(=O)NCCC2=CCCCC2)cc2c(=O)n3ccccc3nc21`, the viability in assay [1] is 88%; in assay [3] it was 88% (inactive); in assay [4], 95.5% (inactive); in assay [5], 96.1% (inactive); in assay [6] (setting [9]), 80.4%; in assay [6] (setting [10]) it was 96.1%. Moreover, the Her2 level in assay [2] is 98.5% (inactive). The differential viability (reversal) in assay [6] (H69AR cells + 2 uM doxorubicin) is 15.7% (inactive). In addition, the results for the inhibition in assay [7] and in assay [8] were 0.26% (inactive) and -1.97% (inactive), respectively.
Consider `O=C1OC(N2CCN(c3ccccn3)CC2)c2ccccc21` (stereo not given), for which the viability in assay [1] is 94%; in assay [3] it was 94% (inactive); in assay [4], 105% (inactive); in assay [5], 96.8% (inactive); in assay [6] (setting [9]) it was 89.4%; in assay [6] (setting [10]), 96.8%. The Her2 level in assay [2] was 80.5% (inactive). For the same molecule, in assay [6] (H69AR cells + 2 uM doxorubicin), the differential viability (reversal) was 7.36% (inactive). Besides, the inhibition was -4.53% (inactive) in assay [7] and 1.48% (inactive) in assay [8].
As for `COc1cc(Nc2cc(C)nc3ncnn23)cc(OC)c1OC`, the viability was 102% in assay [1]; 102% (inactive) in assay [3]; 98.2% (inactive) in assay [4]; 100% (inactive) in assay [5]; 79.3% in assay [6] (setting [9]); 100% in assay [6] (setting [10]). Further, the Her2 level in assay [2] is 98.5% (inactive). The differential viability (reversal) in assay [6] (H69AR cells + 2 uM doxorubicin) is 21% (inactive). Also, the inhibition is 1.6% (inactive) in assay [7] and -3.11% (inactive) in assay [8].
For the molecule `CCCCCC1CC(CC#CCN2CCOCC2)C(=O)O1` (stereo not given), the viability in assay [1] was 86%; in assay [3], 86% (inactive); in assay [4], 83.4% (inactive); in assay [5], 93.8% (inactive); in assay [6] (setting [9]) it was 92.6%; in assay [6] (setting [10]), 93.8%. The Her2 level in assay [2] was 102% (inactive). In assay [6] (H69AR cells + 2 uM doxorubicin), the differential viability (reversal) was 1.16% (inactive). The inhibition in assay [7] was -7.4% (inactive); in assay [8], -7.78% (inactive).
`COc1ccc(S(=O)(=O)NC2CCCCC2)c(C)c1C`: the viability was 104% in assay [1]; 104% (inactive) in assay [3]; 90% (inactive) in assay [4]; 96.3% (inactive) in assay [5]; 87.7% in assay [6] (setting [9]); 96.3% in assay [6] (setting [10]). The Her2 level in assay [2] is 91% (inactive). Besides, the differential viability (reversal) in assay [6] (H69AR cells + 2 uM doxorubicin) was 8.58% (inactive). In addition, the inhibition in assay [7] is -2.89% (inactive); in assay [8] it was -2.9% (inactive).
